From ChEMBL document CHEMBL1154414, “In vitro and in vivo activities of T-705 against arenavirus and bunyavirus infections” (Antimicrob Agents Chemother, 2007)

How the values were obtained:
Punta Toro virus [1] = experiment: Antiviral activity against Punta Toro virus Adames infected Syrian golden hamster assessed as mean day of death at 30 mg/kg, po twice daily for 6 days administered 4 hrs before viral challenge; assay type: functional
Procedure, shortened: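 Hamsters (groups of 15, placebo 25-30) were challenged subcutaneously with 50 PFU and dosed twice daily by oral gavage in 0.4% CMC vehicle.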

Punta Toro virus [2] = experiment: Antiviral activity against 5000 PFU Punta Toro virus Adames infected C57BL/6 mouse assessed as animals with detectable virus level in serum at 10 mg/kg, po twice daily administered 24 hrs post viral challenge measured on day 3 of viral infection; assay type: functional
Procedure, shortened: (§1)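 Mice were infected subcutaneously with PTV and dosed by oral gavage twice daily; 5 per group (10 placebo) were killed on day 3 or 4. Liver homogenate or serum was serially diluted onto triplicate LLC-MK2 monolayers, and CPE was read 6–8 days later. 50% endpoints gave log10 CCID50 per 0.1 g liver or 0.1 ml serum. Detection range was 2.8–9.5; undetectable samples were assigned <2.8.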

Punta Toro virus [3] = experiment: Antiviral activity against 50 PFU Punta Toro virus Adames infected C57BL/6 mouse assessed as mean viral titer per 0.1 g of liver at 30 mg/kg, po twice daily administered 24 hrs post viral challenge measured on day 3 of viral infection; assay type: functional
Procedure, shortened: (§2)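 Mice were infected subcutaneously with PTV and dosed by oral gavage twice daily with drug in 0.4% CMC. Five per group (10 placebo) were sacrificed on day 3 or 4. Serially diluted liver homogenate or serum went into triplicate LLC-MK2 wells, and CPE 50% endpoints were read at 6–8 days. The range was 2.8–9.5 log10 CCID50/0.1 g or 0.1 ml, with undetectable samples set to 2.8 and saturated samples to 9.5.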

Punta Toro virus [4] = experiment: Antiviral activity against 50 PFU Punta Toro virus Adames infected C57BL/6 mouse assessed as mean viral titer per 0.1 mL of serum at 30 mg/kg, po twice daily administered 24 hrs post viral challenge measured on day 3 of viral infection; assay type: functional; procedure, shortened: as §2
Punta Toro virus [5] = experiment: Antiviral activity against 50 PFU Punta Toro virus Adames infected C57BL/6 mouse assessed as animals with detectable virus level in serum at 30 mg/kg, po twice daily administered 24 hrs post viral challenge measured on day 3 of viral infection; assay type: functional
Procedure, shortened: (§3)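 T-705 was suspended in 0.4% carboxymethylcellulose and given by oral gavage twice daily. Mice were infected subcutaneously with PTV. Five mice per group (10 placebo) were sacrificed on day 3 or 4. Liver homogenate or serum was serially diluted onto triplicate LLC-MK2 monolayers, and CPE was read at 6–8 days. The detection limit was 2.8 log10 CCID50 per 0.1 g liver or 0.1 ml serum.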

Punta Toro virus [6] = experiment: Antiviral activity against Punta Toro virus Adames assessed as inhibition of virus-induced visual cytopathic effect after 3 to 5 days; assay type: functional, organism-based
Procedure, shortened: (§4)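 Virus in medium with 2% FBS was used at the CCID50 that gave maximal CPE. Half-log drug dilutions (DMSO stock, ≤1% DMSO at the top concentration) were added at infection. EC50 was derived by regression analysis.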

[7] = tested on: Sandfly fever Naples virus; experiment: Antiviral activity against Sandfly fever Naples virus assessed as inhibition of virus-induced visual cytopathic effect after 3 to 5 days; assay type: functional, organism-based; procedure, shortened: as §4
Pichinde virus [8] = experiment: Antiviral activity against Pichinde virus An 4763 infected Syrian golden hamster assessed as mean serum ALT levels at 50 mg/kg, po twice daily for 7 days administered 24 hrs post viral-challenge measured on day 7 of viral infection; assay type: functional
Procedure, shortened: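 Hamsters were challenged intraperitoneally (bilateral, 65 PFU) and given twice-daily oral gavage doses (0.4% CMC vehicle). Five per group were sacrificed on day 7 and serum was collected. Serum ALT activity was measured by kinetic assay. Three sham-infected animals set the baselines.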

Pichinde virus [9] = experiment: Antiviral activity against Pichinde virus An 4763 infected Syrian golden hamster assessed as survival at 50 mg/kg, po twice daily for 7 days administered 72 hrs post viral-challenge; assay type: functional
Procedure, shortened: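 Groups of 15 hamsters (placebo 25-30) were challenged intraperitoneally (bilateral, 65 PFU) and dosed twice daily by oral gavage in 0.4% CMC for 5 to 7 days.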

Pichinde virus [10] = experiment: Antiviral activity against Pichinde virus An 4763 infected Syrian golden hamster assessed as mean viral titer per 0.1 g of liver at 50 mg/kg, po twice daily for 7 days administered 72 hrs post viral-challenge measured on day 7 of viral infection; assay type: functional
Procedure, shortened: (§5)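 Hamsters (groups of 15, placebo 25-30) were dosed orally by gavage twice daily (drug suspended in 0.4% CMC) after bilateral intraperitoneal challenge with 65 PFU. Five per group were killed on day 7. Liver homogenate or serum was serially diluted onto triplicate B-SC-1 wells, CPE was read at 6-8 days, and the 50% endpoint was taken. Range was 2.8-9.5 log10 CCID50/0.1 g or 0.1 ml, with undetectable assigned <2.8.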

Pichinde virus [11] = experiment: Antiviral activity against Pichinde virus An 4763 infected Syrian golden hamster assessed as mean viral titer per 0.1 mL of serum at 50 mg/kg, po twice daily for 7 days administered 72 hrs post viral-challenge measured on day 7 of viral infection; assay type: functional; procedure, shortened: as §5
Punta Toro virus [12] = experiment: Antiviral activity against 500 PFU Punta Toro virus Adames infected C57BL/6 mouse assessed as mean day of death at 10 mg/kg, po twice daily for 5 days administered 24 hrs post viral challenge; assay type: functional
Procedure, shortened: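 Groups of 15 mice (25–30 placebo) were inoculated subcutaneously with PTV. Drug in 0.4% carboxymethylcellulose was given by oral gavage twice daily.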

Punta Toro virus [13] = experiment: Antiviral activity against 500 PFU Punta Toro virus Adames infected C57BL/6 mouse assessed as mean viral titer per 0.1 g of liver at 30 mg/kg, po twice daily administered 24 hrs post viral challenge measured on day 3 of viral infection; assay type: functional; procedure, shortened: as §1
Punta Toro virus [14] = experiment: Antiviral activity against 500 PFU Punta Toro virus Adames infected C57BL/6 mouse assessed as animals with detectable virus level in serum at 30 mg/kg, po twice daily administered 24 hrs post viral challenge measured on day 3 of viral infection; assay type: functional; procedure, shortened: as §3
Punta Toro virus [15] = experiment: Antiviral activity against 500 PFU Punta Toro virus Adames infected C57BL/6 mouse assessed as mean serum ALT levels at 10 mg/kg, po twice daily administered 24 hrs post viral challenge measured on day 3 of viral infection; assay type: functional
Procedure, shortened: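 Subcutaneous PTV infection was followed by oral gavage twice daily with drug suspended in 0.4% CMC. Serum was collected from 5 sacrificed mice per group (10 placebo) on day 3 or 4. ALT activity was measured by kinetic assay, and sham-infected mice set the baselines.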

Pichinde virus [16] = experiment: Antiviral activity against Pichinde virus An 4763 infected Syrian golden hamster assessed as mean viral titer per 0.1 g of liver at 50 mg/kg, po twice daily for 7 days administered 24 hrs post viral-challenge measured on day 7 of viral infection; assay type: functional; procedure, shortened: as §5
Pichinde virus [17] = experiment: Antiviral activity against Pichinde virus An 4763 infected Syrian golden hamster assessed as mean viral titer per 0.1 g of liver at 20 mg/kg, po twice daily for 7 days administered 24 hrs post viral-challenge measured on day 7 of viral infection; assay type: functional; procedure, shortened: as §5
Pichinde virus [18] = experiment: Antiviral activity against Pichinde virus An 4763 infected Syrian golden hamster assessed as mean viral titer per 0.1 mL of serum at 20 mg/kg, po twice daily for 7 days administered 24 hrs post viral-challenge; assay type: functional; procedure, shortened: as §5
Punta Toro virus [19] = experiment: Antiviral activity against 5000 PFU Punta Toro virus Adames infected C57BL/6 mouse assessed as mean serum ALT levels at 30 mg/kg, po twice daily administered 24 hrs post viral challenge measured on day 3 of viral infection; assay type: functional
Procedure, shortened: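 C57BL/6 mice received subcutaneous PTV, then oral gavage twice daily for 5–7 days. T-705 was given in 0.4% CMC and ribavirin in saline. Five mice per group (10 placebo) were killed on day 3 or 4, and serum was collected. ALT activity was measured by kinetic assay. Three sham-infected mice set baselines.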

Row | SMILES | Activity (Punta Toro virus [1]) [days] | Activity (Punta Toro virus [2]) [%] | log10CCID50 (Punta Toro virus [3]) | log10CCID50 (Punta Toro virus [4]) | Activity (Punta Toro virus [5]) [%] | EC50 (Punta Toro virus [6]) [µM] | EC50 [7] [µM] | Activity (Pichinde virus [8]) [IU/L] | Efficacy (Pichinde virus [9]) [%] | log10CCID50 (Pichinde virus [10]) | log10CCID50 (Pichinde virus [11]) | Activity (Punta Toro virus [12]) [days] | log10CCID50 (Punta Toro virus [13]) | Activity (Punta Toro virus [14]) [%] | Activity (Punta Toro virus [15]) [IU/L] | log10CCID50 (Pichinde virus [16]) | log10CCID50 (Pichinde virus [17]) | log10CCID50 (Pichinde virus [18]) | Activity (Punta Toro virus [19]) [IU/L]
1 | NC(=O)c1nc(F)cnc1O [FAVIPIRAVIR] | 6 | 80 | <2.8 | <4.4 | 80 | 191 | 115 | 61 | 60 | 6.8 | 6.6 | 4.7 | <3.2 | 80 | 3302 | 5.7 | >8.4 | >9 | 521
2 | NC(=O)c1ncn([C@@H]2O[C@H](CO)[C@@H](O)[C@H]2O)n1 [RIBAVIRIN] | 13.3 | 100 | <2.8 | 6.1 | 100 | 172 | 90 | 26 | 60 | 6.5 | 6 | 5 | <3.1 | 80 | 2150 | 4.2 | 6 | <5.1 | 1491
